Assay results: ChEMBL document CHEMBL1158602, “Dihydro-pyrano[2,3-b]pyridines and tetrahydro-1,8-naphthyridines as CB1 receptor inverse agonists: synthesis, SAR and biological evaluation” (Bioorg Med Chem Lett, 2010)
pEC50, pIC50: −log10 of the molar value.

Key:
Rattus norvegicus [1] = assay: Toxicity in diet-induced obese rat assessed as change in body weight at 3 mg/kg, po after 18 hrs (RVb = 5 g); type: organism-based; set-up: dose 3 mg/kg, route oral; details: in vivo
Cannabinoid receptor 2 = Cannabinoid receptor 2 (Homo sapiens, UniProt P34972); assay: Binding affinity to human CB2 receptor
Cannabinoid receptor 2, sequence (P34972 whole entry): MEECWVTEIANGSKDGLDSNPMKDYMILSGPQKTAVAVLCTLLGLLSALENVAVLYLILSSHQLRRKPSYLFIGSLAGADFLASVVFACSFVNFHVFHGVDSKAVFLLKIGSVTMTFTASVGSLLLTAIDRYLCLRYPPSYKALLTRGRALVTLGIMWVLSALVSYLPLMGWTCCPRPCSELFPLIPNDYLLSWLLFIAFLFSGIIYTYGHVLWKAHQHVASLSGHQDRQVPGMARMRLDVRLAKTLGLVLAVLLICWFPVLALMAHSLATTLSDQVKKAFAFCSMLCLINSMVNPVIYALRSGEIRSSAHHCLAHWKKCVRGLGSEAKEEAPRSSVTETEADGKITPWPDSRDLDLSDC

[2] = biological target: Voltage-gated inwardly rectifying potassium channel KCNH2 (Homo sapiens, UniProt Q12809)
Voltage-gated inwardly rectifying potassium channel KCNH2, sequence (Q12809 whole entry): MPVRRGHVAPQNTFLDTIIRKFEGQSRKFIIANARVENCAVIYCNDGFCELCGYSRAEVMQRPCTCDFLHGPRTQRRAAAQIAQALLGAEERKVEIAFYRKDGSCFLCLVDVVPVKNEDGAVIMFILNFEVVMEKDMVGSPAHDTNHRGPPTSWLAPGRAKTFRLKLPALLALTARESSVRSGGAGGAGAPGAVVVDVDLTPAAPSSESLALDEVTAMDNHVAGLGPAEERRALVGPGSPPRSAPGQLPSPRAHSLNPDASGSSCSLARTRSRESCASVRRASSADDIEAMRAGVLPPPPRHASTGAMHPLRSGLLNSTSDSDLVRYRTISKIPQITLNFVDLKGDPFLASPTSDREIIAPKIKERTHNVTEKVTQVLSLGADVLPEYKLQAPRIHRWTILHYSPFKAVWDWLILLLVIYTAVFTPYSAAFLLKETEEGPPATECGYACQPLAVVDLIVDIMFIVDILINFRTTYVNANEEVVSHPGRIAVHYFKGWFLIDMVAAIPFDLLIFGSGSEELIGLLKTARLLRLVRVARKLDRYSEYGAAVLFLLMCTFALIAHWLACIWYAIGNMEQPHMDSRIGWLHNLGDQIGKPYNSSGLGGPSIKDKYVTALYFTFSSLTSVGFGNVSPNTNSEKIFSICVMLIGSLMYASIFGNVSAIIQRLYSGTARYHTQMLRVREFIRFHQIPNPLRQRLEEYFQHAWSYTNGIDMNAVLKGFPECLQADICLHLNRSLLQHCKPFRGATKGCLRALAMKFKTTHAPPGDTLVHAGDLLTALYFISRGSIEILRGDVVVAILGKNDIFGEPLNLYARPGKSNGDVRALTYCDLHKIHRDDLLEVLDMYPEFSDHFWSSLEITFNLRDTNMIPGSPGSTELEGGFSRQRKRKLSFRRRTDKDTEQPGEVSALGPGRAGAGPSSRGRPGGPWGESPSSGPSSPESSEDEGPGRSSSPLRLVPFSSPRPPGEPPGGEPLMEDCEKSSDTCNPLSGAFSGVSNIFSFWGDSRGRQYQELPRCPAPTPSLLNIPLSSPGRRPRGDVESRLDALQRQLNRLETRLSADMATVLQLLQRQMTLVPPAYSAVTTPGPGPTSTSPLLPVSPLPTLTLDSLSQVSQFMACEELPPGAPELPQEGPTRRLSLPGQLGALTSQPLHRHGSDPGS

Rattus norvegicus [3] = assay: Toxicity in diet-induced obese rat assessed as suppression in food intake at 3 mg/kg, po after 18 hrs; type: organism-based; set-up: dose 3 mg/kg, route oral; details: in vivo
[4] = Clearance in rat plasma at 1 mg/kg, iv after 4 hrs; type: ADME, organism-based; set-up: dose 1 mg/kg, route intravenous
Cannabinoid receptor 1 = Cannabinoid receptor 1 (Homo sapiens, UniProt P21554); assay: Binding affinity to human CB1 receptor
Cannabinoid receptor 1, sequence (P21554 whole entry): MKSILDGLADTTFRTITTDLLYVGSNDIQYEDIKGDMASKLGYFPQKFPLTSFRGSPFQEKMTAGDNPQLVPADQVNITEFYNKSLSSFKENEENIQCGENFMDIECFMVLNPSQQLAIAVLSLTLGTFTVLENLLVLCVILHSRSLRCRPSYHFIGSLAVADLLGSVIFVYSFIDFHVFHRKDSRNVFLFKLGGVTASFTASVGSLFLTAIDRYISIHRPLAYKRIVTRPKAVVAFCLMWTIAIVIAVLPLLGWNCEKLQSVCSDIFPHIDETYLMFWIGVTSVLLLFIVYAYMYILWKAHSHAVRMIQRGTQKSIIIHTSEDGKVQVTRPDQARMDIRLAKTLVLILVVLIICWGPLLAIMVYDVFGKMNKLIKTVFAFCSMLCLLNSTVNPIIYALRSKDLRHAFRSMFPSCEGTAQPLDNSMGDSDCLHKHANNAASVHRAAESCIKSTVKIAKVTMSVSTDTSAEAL

[5] = Oral bioavailability in rat at 1 mg/kg, iv after 4 hrs; type: ADME, organism-based; details: in vivo
[6] = Half life in rat at 1 mg/kg, iv after 4 hrs; type: ADME, organism-based; set-up: dose 1 mg/kg, route intravenous; details: in vivo
[7] = Drug level in rat plasma at 1 mg/kg, iv after 4 hrs; type: ADME, organism-based; set-up: dose 1 mg/kg, route intravenous; details: read-out: Drug uptake
Summary of the method: (§1)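 Rats given 1 mg/kg intravenously; brain and plasma drug concentrations measured 4 h after dosing, and the brain/plasma ratio taken from these levels.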

Rattus norvegicus [8] = assay: Toxicity in diet-induced obese rat assessed as change in body weight at 3 mg/kg, po after 18 hrs (RVb = 6 g); type: organism-based; set-up: dose 3 mg/kg, route oral; details: in vivo
Summary of the method: (§2)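 Diet-induced obese rats dosed orally at 3 mg/kg and monitored for 18 h (overnight); body weight change and food intake compared with vehicle-treated animals.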

[9] = Ratio of drug level in brain to plasma in rat at 1 mg/kg, iv after 4 hrs; type: ADME, organism-based; set-up: dose 1 mg/kg, route intravenous; details: brain and plasma; summary of the method: as §1
[10] = Drug level in rat brain at 1 mg/kg, iv after 4 hrs; type: ADME, organism-based; set-up: dose 1 mg/kg, route intravenous; details: read-out: Drug uptake; summary of the method: as §1
Rattus norvegicus [11] = assay: Toxicity in diet-induced obese rat assessed as change in body weight at 3 mg/kg, po after 18 hrs (RVb = 7 g); type: organism-based; set-up: dose 3 mg/kg, route oral; details: in vivo; summary of the method: as §2
[12] = biological target: GABA-A receptor; agonist GABA site; assay: Partial agonist activity at human GABAA receptor; type: functional
[13] = biological target: GABA-A receptor; agonist GABA site (Homo sapiens) (UniProt P14867+P47870+P28472+P48169+P34903+P18505+P47869+P31644+Q16445); assay: Partial agonist activity at human GABAA receptor at 3 uM; type: functional
Rattus norvegicus [14] = assay: Toxicity in diet-induced obese rat assessed as change in body weight at 3 mg/kg, po after 18 hrs (RVb = 10 g); type: organism-based; set-up: dose 3 mg/kg, route oral; details: in vivo

## CC1(C)CC(NC(=O)CCO)c2cc(-c3ccc(Cl)cc3)c(-c3ccc(Cl)cc3Cl)nc2O1 (single isomer, unassigned; enantiomer 1) [N-(6-(4-CHLOROPHENYL)-7-(2,4-DICHLOROPHENYL)-2,2-DIMETHYL-3,4-DIHYDRO-2H-PYRANO[2,3-B]PYRIDIN-4-YL)-3-HYDROXYPROPANAMIDE (ENANTIOMERIC MIX)]
Rattus norvegicus [1]
  Activity: -11 g
Cannabinoid receptor 2
  pIC50: 5.61
[2]
  pIC50: 6.42
Rattus norvegicus [3]
  Activity: 48%
[4]
  clearance: 3 mL/min/kg
Cannabinoid receptor 1
  pIC50: 8.77
[5]
  bioavailability: 85%
[6]
  half-life: 13 h

## CN1c2nc(-c3ccc(Cl)cc3Cl)c(-c3ccc(Cl)cc3)cc2C(C(=O)NCO)CC1(C)C (single isomer, unassigned; enantiomer 1) [6-(4-CHLOROPHENYL)-7-(2,4-DICHLOROPHENYL)-N-(HYDROXYMETHYL)-1,2,2-TRIMETHYL-1,2,3,4-TETRAHYDRO-1,8-NAPHTHYRIDINE-4-CARBOXAMIDE (ENANTIOMERIC MIX)]
Cannabinoid receptor 2
  pIC50: 6.10
[2]
  pIC50: 7.40
[7]
  concentration at 4 h: 380 nM
Rattus norvegicus [3]
  Activity: 55%
[4]
  clearance: 12 mL/min/kg
Rattus norvegicus [8]
  Activity: -8 g
Cannabinoid receptor 1
  pIC50: 8.43
[9]
  Kp at 4 h: 0.88
[5]
  bioavailability: 25%
[10]
  concentration at 4 h: 76 nM
[6]
  half-life: 4.2 h

## CC(C)(O)C(=O)NC1CC2(CCCCC2)Oc2nc(-c3ccccc3Cl)c(-c3ccc(Cl)cc3)cc21 (single isomer, unassigned; enantiomer 1) [N-(7'-(2-CHLOROPHENYL)-6'-(4-CHLOROPHENYL)-3',4'-DIHYDROSPIRO[CYCLOHEXANE-1,2'-PYRANO[2,3-B]PYRIDINE]-4'-YL)-2-HYDROXY-2-METHYLPROPANAMIDE (ENANTIOMERIC MIX)]
Cannabinoid receptor 2
  pIC50: 5.49
[7]
  concentration at 4 h: 3500 nM
Rattus norvegicus [11]
  Activity: 3 g
Rattus norvegicus [3]
  Activity: 28%
[4]
  clearance: 62 mL/min/kg
Cannabinoid receptor 1
  pIC50: 9.15
[9]
  Kp at 4 h: 3.5
[5]
  bioavailability: 6%
[10]
  concentration at 4 h: 116 nM
[6]
  half-life: 1.9 h

## CC(C)(O)C(=O)c1oc2nc(-c3ccc(Cl)cc3Cl)c(-c3ccc(Cl)cc3)cc2c1NC(=O)CO
[12]
  pEC50: 6.15
[13]
  Emax: 18%

## C[C@H](NC(=O)C(C)(C)Oc1ccc(C(F)(F)F)cn1)[C@@H](Cc1ccc(Cl)cc1)c1cccc(C#N)c1 [TARANABANT]
Rattus norvegicus [3]
  Activity: 49%
Rattus norvegicus [14]
  Activity: -10 g
